# Most compounds without a hit are left out; they make up all but 6.7% or so of the library.
# CSC inhib: cancer stem cell viability inhibitors, primary screen, luminescence; cancer stem cell-like cells viability; inhibition, % at 7.5 µM; 300,000 tested, 1.1% active; in the data active = inhibition above about 75%; tested in HMLE shEcad cells
# Beta apoptosis: inhibitors of cytokine-induced beta cell apoptosis, primary screen, luminescence; INS-1E cytokine-induced death, ATP luminescence, 48 h; percent of positive-control rescue, neutral wells zero; protection from apoptosis, % (test concentration not listed); 300,000 tested, 0.8% active; AID 435005, 2010;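 active = Every replicate reaches about 75%, or at least half do and their mean reaches it too, limit read from the data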;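 note: 0% = cytokine-treated negative control wells and 100% = positive control rescue; higher means more ATP so stronger rescue from cytokine killing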
# CHOP inh: inhibitors of CHOP promoter induction, primary screen, cell-based, unfolded protein response, luciferase reporter; CHO-K1 CHOP-promoter luciferase, tunicamycin-induced, 15-18 h; inhibition, % at 10 µM; 220,000 tested, 3.8% active; AID 2732, 2010;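 active = compounds that reduced the stress-induced luciferase reporter signal by more than about 70% of percent inhibition, limit read from the data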;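 note: 0% = tunicamycin plus vehicle and 100% = wells without tunicamycin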
# PREPL inh: PREPL enzyme inhibitors, primary screen, biochemical, fluorescence polarization; Prolyl endopeptidase-like (Homo sapiens), Q4J6C6; recombinant PREPL, fluorescence polarization activity-based probe; inhibition, % at 5.96 µM; 320,000 tested, 0.68% active; AID 2751, 2010; in the data active = inhibition above about 43%;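 note: 0% = enzyme with DMSO and 100% = wells lacking enzyme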
# T cruzi inh: inhibitors of intracellular T. cruzi growth, primary screen, luminescence, NIH3T3 host cells | inhibition, % (test concentration not listed) | AID 1885, 2009 | T. cruzi beta-gal in NIH3T3, 90 h | 300,000 tested, 1.4% active;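 active = mean inhibition across valid replicates above about 55%, limit read from the data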;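 note: signal also drops with host cell toxicity which is not excluded here; 0% = plate median of DMSO wells and 100% = zero luminescence signal; higher percent means less beta-gal luminescence so fewer parasites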
#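 System: mouse NIH/3T3 fibroblasts infected with β-gal-expressing T. cruzi Tulahuen C4 / Input: NIH/3T3 cells, 5,000 per well / Buffer or medium: Low-serum DMEM with 2% FBS / Probe or stimulus: 5000 reporter trypomastigotes per well / Schedule: ≥90 h infection period, 3 h prior cell attachment / Measured by: GalScreen luminescence, 60 min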
# GRIN3A LBD mod: binders of NR3A ligand-binding domain, primary screen, biophysical, differential scanning fluorimetry, uHTS | NR3A LBD differential scanning fluorimetry, Tm shift; 0% = protein alone, 100% = glycine-bound protein | 340,000 tested, 2.5% active | Tm shift relative to glycine control, % at 25 µM | Glutamate receptor ionotropic, NMDA 3A (GRIN3A) ligand-binding domain;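 active = melting temperature shift of at least 10% of the positive control shift, at one fixed dose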
# Numbers without * were called inactive; ? = inconclusive; . = no result shown; ! = not confirmed by another sample.
SMILES,CSC inhib,Beta apoptosis,CHOP inh,PREPL inh,T cruzi inh,GRIN3A LBD mod
O=S(=O)(NCC1(N2CCOCC2)CCCCC1)c1ccc(Cl)cc1C(F)(F)F,.,2,.,13,21,0
CCCCCCCC/C=C\CCCCCCCC(=O)NCCc1ccc(O)c(O)c1,100*,?,-11,8,.,-1
COc1ccc2oc(C(=O)N(C)Cc3ccc(OC(F)F)cc3)c(C)c2c1,10,-5,.,-6,-7,13*
COc1ccc(N(C)S(=O)(=O)c2cccc(C(=O)Nc3cccc(C(=O)NC4CC4)c3)c2)cc1,.,-6,.,-6,.,6
O=C(Oc1ccccc1C(=O)Nc1ccccc1)c1ccccc1Br,31,0,-39,-13,-1,-9
Cc1ccc2c(c1)c1c(n2CC(O)Cn2nc(C)c(Br)c2C)C(=O)CCC1 (centres undefined),9,2,72*,-3,1,0
Cn1nc(C(=O)Nc2ccc(S(=O)(=O)N3CCOCC3)cc2)c2ccccc2c1=O,-7,0,20,0,-9,-5
Cc1cc(NC(=O)COC(=O)c2oc3c(Cl)cccc3c2C)no1,1,0,74*,8,-9,-5
N#CC1=C(N)OC2=C(CC/C2=C\c2ccc(F)cc2)C1c1ccc(F)cc1 (centres undefined),56,-7,79*,-3,-10,.
Cc1cc(C)cc(N=Cc2[nH]c3ccc(Br)c(Cl)c3c2O)c1,26,-14,103*,4,-4,18*
CCC(Sc1nnnn1-c1ccccc1)C(=O)Nc1nc2ccccc2s1 (centres undefined),8,-6,89*,-42,15,1
c1ccc(-c2sc3ccccc3c2-c2ccc(OCCN3CCOCC3)cc2)cc1,86*,-8,.,2,.,2
Oc1ccccc1-c1cc(-c2cccc(F)c2)n[nH]1,21,7,70,-48,-3,8
Cc1ccc2nc(SCc3nc4c(cnn4-c4ccccc4)c(=O)[nH]3)[nH]c2c1,3,17,73*,-5,7,-2
COc1ccc(NC(=O)Cn2nnc(C(=O)NCc3ccccc3OC)c2N)cc1Cl,-7,-2,72*,-10,-18,-7
Oc1ccc(Br)cc1/C=N/n1cnc2ccccc21,-4,-7,74*,2,1,-1
COc1ccc(-c2ccc3c(N)c(C(=O)c4cccc(OC)c4)sc3n2)cc1,10,-5,36,17,16,17*
CCC(=O)Nc1ccc(NC(=O)CSc2nc3cc4c(cc3cc2C)CCC4)cc1,45,30,94*,-1,49,0
CN(CC(=O)Nc1ccc(F)cc1)C(=O)c1cc(-c2cccs2)nn1-c1ccccc1,.,.,.,.,.,-12
O=C(CSc1ccc(Cl)cc1)N1CCN(c2ccc([N+](=O)[O-])cc2Cl)CC1,35,8,78*,-22,?,-17
CCOC(=O)CCn1nc(-c2ccc(Cl)cc2)cc1N,14,3,19,20,0,10*
O=C(Nc1ccc(Cl)cc1)Nc1ccccc1Sc1ncc([N+](=O)[O-])s1,84*,23,37,2,18,13*
CN(C)S(=O)(=O)c1ccc2nc(NC(=O)c3cccs3)sc2c1,1,6,-20,2,4,2
COc1ccc(CCNCC(O)Cn2c3ccccc3c3ccccc32)cc1OC (centres undefined),-12,-2,16,8,61*,-2
CCCCCCN(C(=O)CCCCCN1C(=O)NC(c2ccc([N+](=O)[O-])cc2)C(C(=O)OCc2ccccc2)=C1C)C(C(=O)NCCCC)C1CCCCC1 (centres undefined),.,.,.,.,.,3
N#Cc1nnn(-c2ccc(Cl)cc2)c1N,.,1,7,12,-7,-3

# Assay outcomes as filed in PubChem BioAssay.
